The values below come from ChEMBL document CHEMBL1142721, “Nanomolar inhibitors of CNS epinephrine biosynthesis: (R)-(+)-3-fluoromethyl-7-(N-substituted aminosulfonyl)-1,2,3,4-tetrahydroisoquinolines as potent and highly selective inhibitors of phenylethanolamine N-methyltransferase1” (J Med Chem, 2005).

The experiment deals with T1, Alpha-2A adrenergic receptor (Rattus norvegicus, UniProt P22909).
T1 sequence (P22909 whole entry): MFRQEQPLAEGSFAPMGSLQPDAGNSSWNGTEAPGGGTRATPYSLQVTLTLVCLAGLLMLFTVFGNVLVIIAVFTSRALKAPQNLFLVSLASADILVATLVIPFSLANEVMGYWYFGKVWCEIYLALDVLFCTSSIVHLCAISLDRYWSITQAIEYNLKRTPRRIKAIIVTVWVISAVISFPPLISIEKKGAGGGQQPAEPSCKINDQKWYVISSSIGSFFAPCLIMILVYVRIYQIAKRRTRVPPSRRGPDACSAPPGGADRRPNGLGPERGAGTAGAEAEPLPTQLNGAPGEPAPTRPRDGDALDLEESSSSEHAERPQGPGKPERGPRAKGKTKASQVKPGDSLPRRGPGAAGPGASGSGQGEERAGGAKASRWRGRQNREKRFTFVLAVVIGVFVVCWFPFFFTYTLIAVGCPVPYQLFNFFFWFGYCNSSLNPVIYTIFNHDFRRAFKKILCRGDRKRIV
Briefly: In vitro binding affinity against rat Alpha-2 adrenergic receptor using [3H]clonidine. The gist of the method: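 Rat cortex membranes (male Sprague-Dawley) washed by three 50 000 × g spins in ice-cold 50 mM Tris/HCl pH 7.7. Incubated with [3H]clonidine at 2.0 nM final, 25 °C, 30 min. Bound ligand recovered on GF/B filters and counted. Nonspecific binding set with 2 µM phentolamine. Quadruplicate, 5 concentrations over a 16-fold range. IC50 from log-probit analysis, converted by Ki = IC50/(1 + [clonidine]/KD).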

Turning to `O=S(=O)(Nc1ccc(Cl)cc1)c1ccc2c(c1)CN[C@H](CF)C2`, the Ki came to 150 µM.

Compound `O=S(=O)(Nc1ccc(Cl)cc1)c1ccc2c(c1)CN[C@@H](CF)C2` showed a Ki of 140 µM.

Consider `COCCCNS(=O)(=O)c1ccc2c(c1)CN[C@@H](CF)C2`, for which the Ki came out at 680 µM.

With `CCNS(=O)(=O)c1ccc2c(c1)CN[C@@H](CF)C2`, the inhibitory constant (Ki) stood at 550 µM.

`O=S(=O)(NCCC(F)(F)F)c1ccc2c(c1)CN[C@@H](CF)C2` gave a Ki of 670 µM.

`O=S(=O)(NCCC(F)(F)F)c1ccc2c(c1)CNC(CF)C2` (configuration not stated) showed a Ki of 660 µM.

In the case of `O=S(=O)(c1ccc2c(c1)CN[C@@H](CF)C2)N1CCSCC1`, the affinity corresponds to a Ki of 200 µM.

Take `CCCNS(=O)(=O)c1ccc2c(c1)CN[C@@H](CF)C2`: the Ki is 570 µM.

In turn, `NS(=O)(=O)c1ccc2c(c1)CN[C@@H](CF)C2` came in with a Ki of 700 µM.

The compound `O=S(=O)(NCC(F)(F)F)c1ccc2c(c1)CN[C@@H](CF)C2` yielded a Ki of 1000 µM.

As for `CCNS(=O)(=O)c1ccc2c(c1)CNC(CF)C2` (racemic), the Ki is 550 µM.

Consider `COCCCNS(=O)(=O)c1ccc2c(c1)CNC(CF)C2` (racemic), for which the Ki amounted to 750 µM.

Consider `O=S(=O)(NCC(F)(F)F)c1ccc2c(c1)CNC(CF)C2` (racemic), for which affinity was put at a Ki of 1200 µM.

`O=S(=O)(Nc1ccc(Cl)cc1)c1ccc2c(c1)CNC(CF)C2` (racemic) gave a Ki of 140 µM.

`O=S(=O)(c1ccc2c(c1)CNC(CF)C2)N1CCSCC1` (racemic) displayed a Ki of 190 µM.

Compound `CCCNS(=O)(=O)c1ccc2c(c1)CNC(CF)C2` (racemic) yielded a Ki of 610 µM.

The compound `NS(=O)(=O)c1ccc2c(c1)CNC(CF)C2` (racemic) registered an inhibition constant Ki of 680 µM.
